Data from ChEMBL document CHEMBL1275516, “Macrolide antibiotic-mediated downregulation of MexAB-OprM efflux pump expression in Pseudomonas aeruginosa” (2008).
≈ marks a conversion by molar mass, not a printed value.

Experiments:
Type in all cases: functional
Pseudomonas aeruginosa [1] = test: Inhibition of MexAB-OprM efflux pump expression in Pseudomonas aeruginosa TNP090 mutant harboring las and rhl gene at 1 ug/ml after 7.5 hrs by Cat-2,3-diO reporter gene assay relative to untreated control; conditions: TNP090, 7.5 h
In short: (§1)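 Overnight TNP090 preculture diluted 100,000-fold (A600 3 × 10−5) in LB with or without 1 μg/ml azithromycin. Grown at 37°C with 200 rpm rotation and harvested at 5.5 h (AZM) or 4.5 h (drug-free), then at +2, +4 and +6 h. French-press extracts (130 MPa ×3), 13,000 × g supernatant assayed for Cat-2,3-diO. 1 unit = 1 nmol substrate/min/mg protein. Representative of repeated experiments.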

Pseudomonas aeruginosa [2] = test: Inhibition of MexAB-OprM efflux pump expression in Pseudomonas aeruginosa TNP090 mutant harboring las and rhl gene at 1 ug/ml by Cat-2,3-diO reporter gene assay relative to untreated control; conditions: values are per cent of control
In short: (§2)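 Overnight TNP090 (mexB::xylE reporter) preculture diluted 10,000-fold into fresh medium with or without antibiotic, dosed as fractions of the TNP090 MIC. Shaken at 200 rpm, 37°C, for 9 h to A600 ~1.5 (early stationary phase). Extracts made by French press at 130 MPa, then centrifuged at 13,000 × g. Cat-2,3-diO activity expressed relative to drug-free culture.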

Pseudomonas aeruginosa [3] = test: Inhibition of MexAB-OprM efflux pump expression in Pseudomonas aeruginosa TNP090 mutant harboring las and rhl gene at 1 ug/ml after 9.5 hrs by Cat-2,3-diO reporter gene assay relative to untreated control; conditions: TNP090, 9.5 h; in short: as §1
Pseudomonas aeruginosa [4] = test: Inhibition of MexAB-OprM efflux pump expression in Pseudomonas aeruginosa TNP090 mutant harboring las and rhl gene at 0.125 ug/ml by Cat-2,3-diO reporter gene assay relative to untreated control; conditions: values are per cent of control; in short: as §2
Pseudomonas aeruginosa [5] = test: Inhibition of MexAB-OprM efflux pump expression in las1 deficient Pseudomonas aeruginosa TNP091 at 1 ug/ml after 9 hrs by Cat-2,3-diO reporter gene assay; conditions: TNP091, 9 h, values are per cent of control
In short: (§3)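 Reporter strains lacking lasI, rhlI or both were diluted 10,000-fold from overnight culture into fresh medium with or without 1 μg/ml azithromycin. Cultures were shaken at 200 rpm, 37°C for 9 h (A600 ~1.5, early stationary phase). Cat-2,3-diO activity was assayed in cell extracts and […].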

Pseudomonas aeruginosa [6] = test: Inhibition of MexAB-OprM efflux pump expression in Pseudomonas aeruginosa at 1.0 ug/ml
In short: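 TNP090 (las+ rhl+, mexB::xylE reporter) overnight culture was diluted 100,000-fold (A600 3 × 10−5) into LB with or without 1 μg/ml azithromycin and shaken at 200 rpm, 37°C. Cells were harvested at ~4.5 h (drug-free) or 5.5 h (drug), then at plus 2, 4 and 6 h. Cat-2,3-diO activity was measured in French-press extracts (1 unit = 1 nmol substrate/min/mg protein). Results are representative of repeated experiments.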

Pseudomonas aeruginosa [7] = test: Inhibition of MexAB-OprM efflux pump expression in Pseudomonas aeruginosa TNP090 mutant harboring las and rhl gene at 1 ug/ml by Cat-2,3-diO reporter gene assay; in short: as §1
Pseudomonas aeruginosa [8] = test: Inhibition of MexAB-OprM efflux pump expression in las1 and rhl1 deficient Pseudomonas aeruginosa TNP093 at 1 ug/ml after 9 hrs by Cat-2,3-diO reporter gene assay; conditions: TNP093, 9 h, values are per cent of control; in short: as §3
Pseudomonas aeruginosa [9] = test: Inhibition of MexAB-OprM efflux pump expression in rhl1 deficient Pseudomonas aeruginosa TNP092 at 1 ug/ml after 9 hrs by Cat-2,3-diO reporter gene assay; conditions: TNP092, 9 h, values are per cent of control; in short: as §3
Pseudomonas aeruginosa [10] = test: Antibacterial activity against Pseudomonas aeruginosa TNP090 harboring chromosomal mexB::xylE fusion construct by agar dilution method
In short: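 Agar dilution MIC on Mueller-Hinton agar; inoculum 5 × 10^3 cells per spot.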

Pseudomonas aeruginosa [11] = test: Inhibition of MexAB-OprM efflux pump expression in Pseudomonas aeruginosa TNP090 mutant harboring las and rhl gene at 1 ug/ml after 11.5 hrs by Cat-2,3-diO reporter gene assay relative to untreated control; conditions: TNP090, 11.5 h; in short: as §1
Pseudomonas aeruginosa [12] = test: Inhibition of MexAB-OprM efflux pump expression in Pseudomonas aeruginosa TNP090 mutant harboring las and rhl gene at 0.25 ug/ml by Cat-2,3-diO reporter gene assay relative to untreated control; conditions: values are per cent of control; in short: as §2
Pseudomonas aeruginosa [13] = test: Inhibition of MexAB-OprM efflux pump expression in Pseudomonas aeruginosa TNP090 mutant harboring las and rhl gene at 1 ug/ml after 5.5 hrs by Cat-2,3-diO reporter gene assay relative to untreated control; conditions: TNP090, 5.5 h; in short: as §1
Pseudomonas aeruginosa [14] = test: Inhibition of MexAB-OprM efflux pump expression in Pseudomonas aeruginosa TNP090 mutant harboring las and rhl gene at 0.5 ug/ml by Cat-2,3-diO reporter gene assay relative to untreated control; conditions: values are per cent of control; in short: as §2
Pseudomonas aeruginosa [15] = test: Antibacterial activity against Pseudomonas aeruginosa PAO4290 by agar dilution method
In short: (§4)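 Agar dilution on Mueller-Hinton agar with an inoculum of 150 CFU/5 μl per spot. Plates were run with or without 1.0 μg/ml azithromycin incorporated in the agar, and MIC was read for each strain.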

Pseudomonas aeruginosa [16] = test: Antibacterial activity against MeXAB-OprM deficient Pseudomonas aeruginosa TNP077 selected after 1.0 ug/ml of azithromycin by agar dilution method; in short: as §4
Pseudomonas aeruginosa [17] = test: Antibacterial activity against MeXAB-OprM deficient Pseudomonas aeruginosa TNP077 by agar dilution method; in short: as §4
Pseudomonas aeruginosa [18] = test: Antibacterial activity against Pseudomonas aeruginosa PAO4290 selected after 1.0 ug/ml of azithromycin by agar dilution method; in short: as §4
Pseudomonas aeruginosa [19] = test: Antibacterial activity against Pseudomonas aeruginosa TNP030 by agar dilution method; in short: as §4
Pseudomonas aeruginosa [20] = test: Antibacterial activity against Pseudomonas aeruginosa TNP030 selected after 1.0 ug/ml of azithromycin by agar dilution method; in short: as §4
Pseudomonas aeruginosa [21] = test: Inhibition of MexAB-OprM efflux pump expression in Pseudomonas aeruginosa TNP090 mutant harboring las and rhl gene at 0.06 ug/ml by Cat-2,3-diO reporter gene assay relative to untreated control; conditions: values are per cent of control; in short: as §2
Pseudomonas aeruginosa [22] = test: Inhibition of MexAB-OprM efflux pump expression in Pseudomonas aeruginosa TNP090 mutant harboring las and rhl gene at 0.016 ug/ml by Cat-2,3-diO reporter gene assay relative to untreated control; conditions: values are per cent of control; in short: as §2
Pseudomonas aeruginosa [23] = test: Inhibition of MexAB-OprM efflux pump expression in Pseudomonas aeruginosa TNP090 mutant harboring las and rhl gene at 0.03 ug/ml by Cat-2,3-diO reporter gene assay relative to untreated control; conditions: values are per cent of control; in short: as §2

SMILES | MIC (Pseudomonas aeruginosa [15]) [µg/mL] | MIC (Pseudomonas aeruginosa [16]) [µg/mL] | MIC (Pseudomonas aeruginosa [17]) [µg/mL] | MIC (Pseudomonas aeruginosa [18]) [µg/mL] | MIC (Pseudomonas aeruginosa [19]) [µg/mL] | MIC (Pseudomonas aeruginosa [20]) [µg/mL] | other results
CC[C@H]1OC(=O)[C@H](C)[C@@H](O[C@H]2C[C@@](C)(OC)[C@@H](O)[C@H](C)O2)[C@H](C)[C@@H](O[C@@H]2O[C@H](C)C[C@H](N(C)C)[C@H]2O)[C@](C)(O)C[C@@H](C)CN(C)[C@H](C)[C@@H](O)[C@]1(C)O [AZITHROMYCIN] | – | – | – | – | – | – | inhibition at 1 µg/mL (Pseudomonas aeruginosa [1]): -73%; response, % of control at 1 µg/mL (Pseudomonas aeruginosa [2]): 37%; inhibition at 1 µg/mL (Pseudomonas aeruginosa [3]): -70.2%; response, % of control at 0.125 µg/mL (Pseudomonas aeruginosa [4]): 85%; response, % of control at 1 µg/mL (Pseudomonas aeruginosa [5]): 99%; inhibition at 1 µg/mL (Pseudomonas aeruginosa [6]): 70%; Activity (Pseudomonas aeruginosa [7]): 44.3; response, % of control at 1 µg/mL (Pseudomonas aeruginosa [8]): 100%; response, % of control at 1 µg/mL (Pseudomonas aeruginosa [9]): 90%; MIC (Pseudomonas aeruginosa [10]): 6.25 µg/mL (≈ 8.34 µM); inhibition at 1 µg/mL (Pseudomonas aeruginosa [11]): -63%; response, % of control at 0.25 µg/mL (Pseudomonas aeruginosa [12]): 78%; inhibition at 1 µg/mL (Pseudomonas aeruginosa [13]): -30.9%; response, % of control at 0.5 µg/mL (Pseudomonas aeruginosa [14]): 65%
O=C(N[C@H](CO)[C@H](O)c1ccc([N+](=O)[O-])cc1)C(Cl)Cl [CHLORAMPHENICOL] | 25 (≈ 77.4 µM) | 0.39 | 0.39 (≈ 1.21 µM) | 6.25 | 200 (≈ 619 µM) | 200 | –
CC1COc2c(N3CCN(C)CC3)c(F)cc3c(=O)c(C(=O)O)cn1c23 (stereo unspecified) [OFLOXACIN] | 0.78 (≈ 2.16 µM) | 0.05 | 0.05 (≈ 0.138 µM) | 0.78 | > 1.56 | > 1.56 | –
CC1(C)S[C@@H]2[C@H](NC(=O)C(C(=O)O)c3ccccc3)C(=O)N2[C@H]1C(=O)O (stereo partly specified) [CARBENICILLIN] | 50 (≈ 132 µM) | 1.56 | 0.78 (≈ 2.06 µM) | 12.5 | 200 (≈ 529 µM) | 200 | –
CO[C@@H]1[C@@H](OC(N)=O)[C@@H](O)[C@H](Oc2ccc3c(O)c(NC(=O)c4ccc(O)c(CC=C(C)C)c4)c(=O)oc3c2C)OC1(C)C [NOVOBIOCIN] | 800 (≈ 1310 µM) | 12.5 | 12.5 (≈ 20.4 µM) | 200 | > 1200 | > 1200 | –
C[C@H]1[C@H](NC(=O)/C(=N\OC(C)(C)C(=O)O)c2csc(N)n2)C(=O)N1S(=O)(=O)O [AZTREONAM] | 3.12 (≈ 7.17 µM) | 0.1 | 0.1 (≈ 0.23 µM) | 1.56 | 12.5 (≈ 28.7 µM) | 12.5 | –
C[C@@H](O)[C@H]1C(=O)N2C(C(=O)O)=C(SCCNC=N)C[C@H]12 [IMIPENEM ANHYDROUS] | 0.78 (≈ 2.61 µM) | 0.78 | 0.78 (≈ 2.61 µM) | 0.78 | 0.78 (≈ 2.61 µM) | 0.78 | –
CC(C)(O/N=C(\C(=O)N[C@@H]1C(=O)N2C(C(=O)[O-])=C(C[n+]3ccccc3)CS[C@H]12)c1csc(N)n1)C(=O)O [CEFTAZIDIME] | 1.56 (≈ 2.85 µM) | 0.39 | 0.39 (≈ 0.714 µM) | 1.56 | 3.13 (≈ 5.73 µM) | 3.13 | –
CN(C)[C@@H]1C(O)=C(C(N)=O)C(=O)[C@@]2(O)C(O)=C3C(=O)c4c(O)cccc4[C@@](C)(O)[C@H]3C[C@@H]12 [TETRACYCLINE] | 12.5 (≈ 28.1 µM) | 0.39 | 0.39 (≈ 0.878 µM) | 3.13 | 50 (≈ 113 µM) | 50 | response, % of control at 0.06 µg/mL (Pseudomonas aeruginosa [21]): 69%; response, % of control at 0.016 µg/mL (Pseudomonas aeruginosa [22]): 103%; response, % of control at 0.125 µg/mL (Pseudomonas aeruginosa [4]): 51%; response, % of control at 0.03 µg/mL (Pseudomonas aeruginosa [23]): 94%
